Two compounds from ChEMBL document CHEMBL3425404, “Structure-activity relationship in a purine-scaffold compound series with selectivity for the endoplasmic reticulum Hsp90 paralog Grp94” (J Med Chem, 2015) can be followed below.

The target of series [1] is Endoplasmin (Canis lupus familiaris, UniProt P41148). Kind of series: Binding affinity to canine full-length His-tagged GRP94 (28 to 754 residues lacking 287 to 327 residues) expressed in Escherichia coli by tryptophan fluorescence assay.
Series [2] in a line: Binding affinity to full length yeast His-tagged Hsp90 (1 to 709) overexpressed in Escherichia coli BL21 Star (DE3) by tryptophan fluorescence assay. Set-up: species or system Saccharomyces cerevisiae.
The species entered for series [3] is Homo sapiens. Kind of series: Selectivity ratio of IC50 for recombinant Hsp90beta (unknown origin) to IC50 for recombinant Grp94 (unknown origin).
For series [4], the species on record is Homo sapiens. Kind of series: Selectivity ratio of IC50 for recombinant Trap1 (unknown origin) to IC50 for recombinant Grp94 (unknown origin).
Series [5] concerns the target Endoplasmin (Homo sapiens) (UniProt P14625). As to the kind of experiment: Inhibition of Grp94 in HEK293T cells assessed as downregulation of TLR9 protein expression in post ER compartment after 24 hrs by confocal microscopic analysis. Type of series: cell-based. The settings on record: HEK-293T. The essentials:
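HEK293T cells were transfected with HA-tagged human TLR9 and split onto chamber slides 24 h later. They were then treated 24 h at varying concentrations. Cells were fixed in 4% paraformaldehyde, permeabilized with Triton X-100 and blocked in 3% BSA. They were stained with anti-HA then Cy3 secondary, with DAPI. Imaging was by confocal microscopy, and fluorescence intensity was normalized to cell number.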

The target of series [6] is Endoplasmin (Mus musculus) (UniProt P08113). As to the kind of experiment: Inhibition of Grp94 in mouse RAW264.7 cells assessed as inhibition of CpG-induced TNFalpha production after 18 hrs by ELISA. Type of series: cell-based. Background: In an ELISA, binding on a coated surface is turned into a signal by an enzyme label.
Endoplasmin (Mus musculus), sequence (P08113 whole entry): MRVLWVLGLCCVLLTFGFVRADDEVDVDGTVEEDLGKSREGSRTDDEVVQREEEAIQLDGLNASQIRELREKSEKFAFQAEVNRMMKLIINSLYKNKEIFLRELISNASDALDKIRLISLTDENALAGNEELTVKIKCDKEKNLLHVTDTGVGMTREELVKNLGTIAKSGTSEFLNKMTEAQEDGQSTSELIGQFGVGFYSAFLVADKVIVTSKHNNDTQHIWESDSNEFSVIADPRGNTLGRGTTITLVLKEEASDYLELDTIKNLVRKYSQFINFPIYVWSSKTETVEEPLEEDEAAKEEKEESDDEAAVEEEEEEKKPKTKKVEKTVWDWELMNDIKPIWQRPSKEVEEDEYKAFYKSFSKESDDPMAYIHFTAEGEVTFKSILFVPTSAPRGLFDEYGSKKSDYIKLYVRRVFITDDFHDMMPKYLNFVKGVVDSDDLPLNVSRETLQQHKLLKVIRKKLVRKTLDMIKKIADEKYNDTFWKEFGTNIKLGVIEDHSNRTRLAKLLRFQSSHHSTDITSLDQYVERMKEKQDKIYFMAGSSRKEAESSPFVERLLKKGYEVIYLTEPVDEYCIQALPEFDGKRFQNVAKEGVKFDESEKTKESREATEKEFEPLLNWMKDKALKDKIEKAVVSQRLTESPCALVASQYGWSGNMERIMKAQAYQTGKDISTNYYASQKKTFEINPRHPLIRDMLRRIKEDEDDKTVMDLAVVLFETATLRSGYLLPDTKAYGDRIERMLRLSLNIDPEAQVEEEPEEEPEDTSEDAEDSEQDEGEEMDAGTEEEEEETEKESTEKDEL
Series [7] has the same target. Kind of series: Inhibition of Grp94 in mouse differentiated C2C12 cells assessed as inhibition of IGF-2 secretion after 24 hrs by ELISA. It counts as cell-based. Summed up: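 C2C12 mouse myoblasts were shifted to differentiation medium (DMEM, 2% horse serum) and treated 24 h with compounds. Medium was captured overnight at 4 °C on anti-IGF-II ELISA plates and detected with biotinylated antibody, HRP-streptavidin and TMB. A450 was read, and IGF-II was quantified against a recombinant IGF-II standard curve.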

In series [8] the target is Endoplasmin (Homo sapiens) (UniProt P14625). As to the kind of experiment: Inhibition of Grp94 in human SKBR3 cells overexpressing HER2 assessed as degradation of HER2 at 1 to 25 uM after 24 hrs by Western blot analysis. It counts as cell-based. The conditions noted are these: SK-BR-3. The essentials: (§1)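 SKBr3 cells were treated 24 h with DMSO vehicle or compound, then lysed in RIPA with protease inhibitors. Lysate (5−50 μg) was run on SDS−PAGE and immunoblotted for HER2 or Hsp70, with β-actin as loading control. Detection was by HRP secondary and ECL, with densitometry. Blots are representative of triplicate experiments.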
Endoplasmin (Homo sapiens), sequence (P14625 whole entry): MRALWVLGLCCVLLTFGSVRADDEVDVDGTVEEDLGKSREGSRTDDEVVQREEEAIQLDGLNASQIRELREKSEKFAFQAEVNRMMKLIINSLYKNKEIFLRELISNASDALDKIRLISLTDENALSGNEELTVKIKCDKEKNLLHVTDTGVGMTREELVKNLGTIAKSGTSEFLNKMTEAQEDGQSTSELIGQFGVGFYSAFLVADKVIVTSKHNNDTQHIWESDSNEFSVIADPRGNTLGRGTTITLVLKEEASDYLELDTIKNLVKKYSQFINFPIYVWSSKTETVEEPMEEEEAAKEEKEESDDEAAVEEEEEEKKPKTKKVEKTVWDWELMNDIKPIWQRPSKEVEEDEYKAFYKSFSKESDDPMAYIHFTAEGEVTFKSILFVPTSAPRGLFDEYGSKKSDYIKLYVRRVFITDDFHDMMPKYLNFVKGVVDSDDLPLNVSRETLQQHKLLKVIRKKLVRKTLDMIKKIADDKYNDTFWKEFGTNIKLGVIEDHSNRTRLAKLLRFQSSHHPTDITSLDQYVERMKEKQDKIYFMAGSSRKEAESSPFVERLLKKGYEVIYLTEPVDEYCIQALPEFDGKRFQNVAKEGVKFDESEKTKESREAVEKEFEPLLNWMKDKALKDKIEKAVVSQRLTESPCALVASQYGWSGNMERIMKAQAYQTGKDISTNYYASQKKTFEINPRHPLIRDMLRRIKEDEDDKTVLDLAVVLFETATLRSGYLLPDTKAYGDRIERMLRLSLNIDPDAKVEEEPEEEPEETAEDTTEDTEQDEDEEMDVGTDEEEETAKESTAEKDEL

The target of series [9] is Heat shock protein HSP90 (Homo sapiens) (UniProt P07900+P08238). Kind of series: Inhibition of HSP90 in human SKBR3 cells assessed as induction of HSP70 activity at 1 to 25 uM after 24 hrs by Western blot analysis. Type of series: cell-based. The settings on record: SK-BR-3. The essentials: as §1
Background: In western blotting, separated proteins are transferred to a membrane and probed.

The subject of series [10] is RAW264.7. As to the kind of experiment: Inhibition of HSP90 in mouse RAW264.7 cells assessed as inhibition of LPS-induced TNFalpha production at 2 to 16 uM after 18 hrs by ELISA. Type of series: cell-based.
Series [11] deals with Mus musculus. As to the kind of experiment: Acute toxicity in nu/nu athymic mouse xenografted with human MDA-MB-468 cells at 150 mg/kg, ip. It counts as organism-based. Set-up: dose 150 mg/kg, route intraperitoneal. The conditions noted are these: in vivo. The essentials: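 MDA-MB-468 cells (1 × 10^7) were implanted sc in the right flank and allowed to grow. Tumour-bearing mice (n = 4) received 75 or 150 mg/kg ip and were followed for acute toxicity. Augmentin was given in the drinking water during therapy.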
Background: Xenograft models place foreign cells or tissue in a host animal.

Series [12] can be described thus: Drug uptake in tumor of nu/nu athymic mouse xenografted with human MDA-MB-468 cells at 75 mg/kg, ip measured at 2 hrs by LC-MS/MS analysis. The conditions noted are these: read-out: Drug uptake. Type of series: ADME, organism-based. Details: dose 75 mg/kg, route intraperitoneal. Summed up: (§2)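 Mice bearing subcutaneous MDA-MB-468 breast tumors (1 × 10^7 cells in right flank) got a single 75 mg/kg ip dose, n = 4 per time point. They were sacrificed at 2 and 24 h. Drug in tumor, tissues and plasma was quantified by LC−MS/MS, and tumor-to-tissue or tumor-to-plasma ratios were computed. Mean ± error.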

The nature of series [13]: Plasma concentration in nu/nu athymic mouse xenografted with human MDA-MB-468 cells at 75 mg/kg, ip measured at 2 hrs by LC-MS/MS analysis. Type of series: ADME, organism-based. Details: dose 75 mg/kg, route intraperitoneal. The essentials:
as §2

The subject of series [14] is Nucleic Acid. As to the kind of experiment: Ratio of drug level in tumor to heart in nu/nu athymic mouse xenografted with human MDA-MB-468 cells at 75 mg/kg, ip measured at 24 hrs by LC-MS/MS analysis. It counts as ADME, organism-based. Details: dose 75 mg/kg, route intraperitoneal. The conditions noted are these: in vivo. Summed up: as §2
The nature of series [15]: Ratio of drug level in tumor to plasma in nu/nu athymic mouse xenografted with human MDA-MB-468 cells at 75 mg/kg, ip measured at 24 hrs by LC-MS/MS analysis. Type of series: ADME, organism-based. Set-up: dose 75 mg/kg, route intraperitoneal. Summed up: as §2
Series [16] is described as follows: Oral bioavailability in B6D2F1 mouse at 10 mg/kg by LC-MS/MS analysis. It counts as ADME, organism-based. The conditions noted are these: in vivo. Summed up:
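Male B6D2F1 mice (n = 2 per time point, 20 total) got a single 10 mg/kg iv or oral dose in 30% captisol, 5 mM citrate pH 4.2. Plasma levels at sacrifice times were measured by LC−MS/MS, converted to molar assuming 1 g = 1 mL, and plotted versus time. Oral F was derived.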

The source made the active and inactive calls. The rule behind the calls is not given here.

Endoplasmin, sequence (P41148 22-804 limits assumed): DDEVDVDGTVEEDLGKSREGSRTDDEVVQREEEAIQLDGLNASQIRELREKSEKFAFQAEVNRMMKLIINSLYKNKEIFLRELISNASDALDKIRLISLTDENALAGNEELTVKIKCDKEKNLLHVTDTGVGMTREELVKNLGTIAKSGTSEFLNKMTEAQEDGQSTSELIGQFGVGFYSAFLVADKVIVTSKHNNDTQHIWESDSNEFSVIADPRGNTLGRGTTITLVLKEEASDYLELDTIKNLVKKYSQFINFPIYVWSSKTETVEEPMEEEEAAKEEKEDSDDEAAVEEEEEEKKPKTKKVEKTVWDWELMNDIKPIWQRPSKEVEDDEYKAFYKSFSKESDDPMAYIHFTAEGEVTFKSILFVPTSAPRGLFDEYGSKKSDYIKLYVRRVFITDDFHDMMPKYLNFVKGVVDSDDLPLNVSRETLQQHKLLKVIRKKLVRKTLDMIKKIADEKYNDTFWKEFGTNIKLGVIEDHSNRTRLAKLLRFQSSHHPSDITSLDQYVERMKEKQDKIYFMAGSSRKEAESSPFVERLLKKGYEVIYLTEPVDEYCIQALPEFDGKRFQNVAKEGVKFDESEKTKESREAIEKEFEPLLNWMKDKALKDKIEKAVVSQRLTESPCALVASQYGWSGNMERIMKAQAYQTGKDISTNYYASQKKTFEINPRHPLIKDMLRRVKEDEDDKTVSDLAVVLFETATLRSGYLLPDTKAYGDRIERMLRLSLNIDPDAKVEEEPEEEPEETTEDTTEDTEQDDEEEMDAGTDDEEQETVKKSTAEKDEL

Consider `COC(=O)c1c(O)cc(O)c(Cl)c1CCC(=O)NC1=CC(=O)C(OC)=CC1=O`, for which the results for the Kd in series [1] and in series [2] were 520 nM and 870 nM, respectively.

`CC(C)NCCCn1c(Sc2cc(Cl)cc(Cl)c2)nc2c(N)ncnc21`: the Ratio IC50 in series [3] was greater than 100; in series [4], 33. In addition, the inhibition entry in series [5], in series [6] and in series [7] was “Dose-dependent effect” throughout. In addition, the inhibition entry in series [8] was “Active”. Moreover, the inhibition result in series [9] and in series [10] was “inactive” each time. Further, the Activity result in series [11] is “Non-toxic”. Also, the concentration at 2 h in series [12] is 850 µM; in [13], 100 µM. Further, in [14], the Ratio was 100. In addition, in series [15], the concentration ratio (Kp) (commonly the ratio of the level in a tissue or fluid to that in plasma or blood) at 24 h came out at 200. The bioavailability (usually dose-corrected exposure relative to a reference, in per cent) in series [16] is 80%.
